Assay [1] in a line: hit retest on RPL19A-GFP reporter strain – cell-based, S. cerevisiae, flow cytometry, cherry picks, mother/daughter gates, confirmation (AID 2270;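 active means GFP response below 50% of the DMSO control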). As to conditions: 3 h, at 10 µM, stronger effect = lower value, 100 = same GFP as DMSO wells.
Assay [2] is described as follows: yeast TOR pathway reporter LAP4-GFP change – cell-based, cherry picks, flow cytometry, mother/daughter gates, confirmation (AID 2271;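 active means GFP response above 150% of the DMSO control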;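 further: ratio of sample to DMSO plate mean so 100% equals DMSO level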). As to conditions: S. cerevisiae LAP4-GFP strain, 3 h, at 10 µM, stronger effect = higher value, 100 means same as DMSO control. In a few lines:
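Material – Alexa Fluor 633-labelled Saccharomyces cerevisiae GFP-fusion strain, single-plex · Incubation – compound exposure 3 h at 30 °C, end-over-end rotation · Measured by – GFP by flow cytometry · Measure – median GFP fluorescence as percent of plate-mean DMSO wells · Control set – positive rapamycin (400 ng/mL), negative DMSO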

The nature of assay [3]: TOR pathway reporter MEP2-GFP, retest of hits – S. cerevisiae, flow cytometry GFP, cherry picks, confirmation (AID 2272;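 active means GFP response above 150% of the DMSO control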;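 further: ratio of well signal to plate DMSO mean so 100% equals DMSO level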). As to conditions: S. cerevisiae MEP2-GFP strain, 3 h, at 10 µM, stronger effect = higher value.
Assay [4] is described as follows: yeast AGP1-GFP fluorescence change, single-dose – cell-based, flow cytometry, S. cerevisiae, cherry picks, confirmation (AID 2273).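 Further: median GFP channel fluorescence over the whole cell population gate.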 As to conditions: S. cerevisiae AGP1-GFP strain, 3 h, at 10 µM.
A short description of assay [5]: TOR pathway CIT2 reporter hit retest – S. cerevisiae, GFP fusion, cherry picks, mother/daughter gates, confirmation (AID 2274). As to conditions: S. cerevisiae CIT2-GFP strain, flow cytometry, 3 h, at 10 µM, stronger effect = higher value.
Where [6] appears, read: measured here: daughter cell gate.
The mark [7] stands for this setting: measured here: mother cell gate.
[8] abbreviates: measured here: daughter cell gate response.
The mark [9] stands for this setting: measured here: mother cell gate response.

Activity calls are given as the source filed them.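 How the source made its calls, unless noted: active means GFP response above 150% of the DMSO level; inconclusive means fewer than 70 events counted for a yeast strain; inactive means the rest.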

For `CCc1cccc2sc(N3CCN(C(=O)c4ccc([N+](=O)[O-])o4)CC3)nc12`, the GFP response vs DMSO in assay [1] was 82.5% (inactive); in assay [1] (setting [6]), 85.9%; in assay [1] (setting [7]) it was 70.2%; in assay [3], 172% (inactive). Moreover, the GFP response relative to DMSO was 251% (active) in assay [2], 125% in assay [2] (setting [8]) and 222% in assay [2] (setting [9]). Further, the GFP response, % of DMSO in assay [4] is 108% (inactive); in assay [5], 108% (inactive); in assay [5] (setting [6]), 99.3%; in assay [5] (setting [7]), 102%.

As to `O=S(=O)(Nc1nc2ccccc2nc1Cl)c1ccc2ccccc2c1`, the GFP response vs DMSO in assay [1] is 98.4% (inactive); in assay [1] (setting [6]), 97.9%; in assay [1] (setting [7]), 98.1%; in assay [3], 96.8% (inactive). The GFP response relative to DMSO in assay [2] was 95.7% (inactive); in assay [2] (setting [8]), 92.6%; in assay [2] (setting [9]), 97.3%. Moreover, the GFP response, % of DMSO was 95.9% (inactive) in assay [4], 88.6% (inactive) in assay [5], 88.4% in assay [5] (setting [6]) and 88.2% in assay [5] (setting [7]).

For `Cc1cc(=O)oc2cc(OC(C)C(=O)NC3CCCC3)ccc12` (stereo not given), the GFP response vs DMSO in assay [1] was 102% (inactive); in assay [1] (setting [6]), 100%; in assay [1] (setting [7]), 102%; in assay [3] it was 101% (inactive). Besides, the GFP response relative to DMSO is 95.7% (inactive) in assay [2], 94.2% in assay [2] (setting [8]) and 95.2% in assay [2] (setting [9]). For the same molecule, the GFP response, % of DMSO in assay [4] was 105% (inactive); in assay [5] it was 95.9% (inactive); in assay [5] (setting [6]), 93.8%; in assay [5] (setting [7]), 95.6%.

`Cc1ncc2c(n1)-c1cc(F)ccc1SC2`: the GFP response vs DMSO in assay [1] is 104% (inactive); in assay [1] (setting [6]), 105%; in assay [1] (setting [7]), 103%; in assay [3], 109% (inactive). Moreover, the GFP response relative to DMSO is 87.6% (inactive) in assay [2], 89.6% in assay [2] (setting [8]) and 85.5% in assay [2] (setting [9]). Also, the GFP response, % of DMSO was 94.5% (inactive) in assay [4], 113% (inactive) in assay [5], 116% in assay [5] (setting [6]) and 109% in assay [5] (setting [7]).

`COC(=O)c1ccc(/C=C/C(=O)c2cccc(OC)c2)cc1`: the GFP response vs DMSO in assay [1] is 104% (inactive); in assay [1] (setting [6]) it was 102%; in assay [1] (setting [7]) it was 103%; in assay [3], 105% (inactive). Further, the GFP response relative to DMSO was 117% (inactive) in assay [2], 112% in assay [2] (setting [8]) and 116% in assay [2] (setting [9]). For the same molecule, the GFP response, % of DMSO in assay [4] is 101% (inactive); in assay [5], 103% (inactive); in assay [5] (setting [6]) it was 101%; in assay [5] (setting [7]), 102%.

Take `CCOC(=O)C(N)CSC1CC(=O)N(c2ccc(C(=O)OC)cc2)C1=O` (stereo not given): the GFP response vs DMSO in assay [1] was 98% (inactive); in assay [1] (setting [6]), 98.4%; in assay [1] (setting [7]), 98.7%; in assay [3], 100% (inactive). Further, the GFP response relative to DMSO is 102% (inactive) in assay [2], 102% in assay [2] (setting [8]) and 101% in assay [2] (setting [9]). In addition, the GFP response, % of DMSO was 98.1% (inactive) in assay [4], 98.3% (inactive) in assay [5], 99.1% in assay [5] (setting [6]) and 97.3% in assay [5] (setting [7]).

In the case of `O=C(c1ccc2ccccc2c1)N1CCN(c2ccc(O)cc2)CC1`, the GFP response vs DMSO in assay [1] is 101% (inactive); in assay [1] (setting [6]), 100%; in assay [1] (setting [7]) it was 101%; in assay [3] it was 106% (inactive). Besides, the GFP response relative to DMSO in assay [2] is 101% (inactive); in assay [2] (setting [8]) it was 102%; in assay [2] (setting [9]), 101%. The GFP response, % of DMSO in assay [4] is 99.3% (inactive); in assay [5], 103% (inactive); in assay [5] (setting [6]), 103%; in assay [5] (setting [7]), 104%.

In the case of `O=C(NCC(=O)N1CCCC1)c1cccs1`, the GFP response vs DMSO in assay [1] was 99.8% (inactive); in assay [1] (setting [6]), 99.6%; in assay [1] (setting [7]), 100%; in assay [3], 100% (inactive). The GFP response relative to DMSO in assay [2] was 99.2% (inactive); in assay [2] (setting [8]), 97.6%; in assay [2] (setting [9]) it was 98.3%. For the same molecule, the GFP response, % of DMSO was 97.2% (inactive) in assay [4], 104% (inactive) in assay [5], 105% in assay [5] (setting [6]) and 104% in assay [5] (setting [7]).

As to `COc1ccccc1N1C(=O)CC(Sc2ncccc2C(=O)O)C1=O` (stereo not given), the GFP response vs DMSO in assay [1] was 100% (inactive); in assay [1] (setting [6]), 98.4%; in assay [1] (setting [7]), 100%; in assay [3], 100% (inactive). The GFP response relative to DMSO is 95% (inactive) in assay [2], 95.6% in assay [2] (setting [8]) and 97.2% in assay [2] (setting [9]). The GFP response, % of DMSO in assay [4] was 99.2% (inactive); in assay [5] it was 100% (inactive); in assay [5] (setting [6]) it was 99.7%; in assay [5] (setting [7]), 99.8%.

Consider `CCN(CC)Cc1csc2ccc(Br)cc12`, for which the GFP response vs DMSO was 98.4% (inactive) in assay [1], 97.8% in assay [1] (setting [6]), 98.2% in assay [1] (setting [7]) and 102% (inactive) in assay [3]. The GFP response relative to DMSO is 96.2% (inactive) in assay [2], 97.2% in assay [2] (setting [8]) and 99.3% in assay [2] (setting [9]). The GFP response, % of DMSO in assay [4] is 100% (inactive); in assay [5] it was 97.8% (inactive); in assay [5] (setting [6]), 96.5%; in assay [5] (setting [7]), 98.7%.

For the molecule `Cc1ccc(-c2csc(NC(=O)c3ccno3)n2)cc1`, the GFP response vs DMSO was 99% (inactive) in assay [1], 98.4% in assay [1] (setting [6]), 96.5% in assay [1] (setting [7]) and 99% (inactive) in assay [3]. Moreover, the GFP response relative to DMSO was 103% (inactive) in assay [2], 99.1% in assay [2] (setting [8]) and 106% in assay [2] (setting [9]). Further, the GFP response, % of DMSO in assay [4] was 95.1% (inactive); in assay [5], 100% (inactive); in assay [5] (setting [6]), 99.2%; in assay [5] (setting [7]), 99.3%.

For the molecule `CCS(=O)(=O)N1N=C(c2ccccc2)CC1c1ccc2nccnc2c1` (stereo not given), the GFP response vs DMSO in assay [1] is 98.4% (inactive); in assay [1] (setting [6]), 98.9%; in assay [1] (setting [7]), 99.3%; in assay [3], 116% (inactive). Moreover, the GFP response relative to DMSO was 105% (inactive) in assay [2], 103% in assay [2] (setting [8]) and 104% in assay [2] (setting [9]). Besides, the GFP response, % of DMSO is 104% (inactive) in assay [4], 105% (inactive) in assay [5], 105% in assay [5] (setting [6]) and 107% in assay [5] (setting [7]).

Take `Cc1ccc(Oc2nc(-c3ccccn3)nc3ccccc23)cc1`: the GFP response vs DMSO is 98.2% (inactive) in assay [1], 94.7% in assay [1] (setting [6]), 97.8% in assay [1] (setting [7]) and 103% (inactive) in assay [3]. For the same molecule, the GFP response relative to DMSO in assay [2] was 110% (inactive); in assay [2] (setting [8]), 107%; in assay [2] (setting [9]), 110%. Further, the GFP response, % of DMSO is 92.2% (inactive) in assay [4], 91.5% (inactive) in assay [5], 92% in assay [5] (setting [6]) and 90.7% in assay [5] (setting [7]).

Turning to `COc1cccc(N=Nc2ccc(O)c3ncccc23)c1`, the GFP response vs DMSO in assay [1] is 98.2% (inactive); in assay [1] (setting [6]), 97.4%; in assay [1] (setting [7]), 98%; in assay [3] it was 117% (inactive). Besides, the GFP response relative to DMSO was 224% (active) in assay [2], 205% in assay [2] (setting [8]) and 228% in assay [2] (setting [9]). Besides, the GFP response, % of DMSO is 91.3% (inactive) in assay [4], 105% (inactive) in assay [5], 106% in assay [5] (setting [6]) and 99.7% in assay [5] (setting [7]).

With `COc1ccc(N2C(=O)c3cccc4cccc(c34)C2=O)nn1`, the GFP response vs DMSO in assay [1] is 98% (inactive); in assay [1] (setting [6]) it was 97.3%; in assay [1] (setting [7]), 98.7%; in assay [3], 97.8% (inactive). Besides, the GFP response relative to DMSO is 89% (inactive) in assay [2], 91% in assay [2] (setting [8]) and 91.1% in assay [2] (setting [9]). For the same molecule, the GFP response, % of DMSO in assay [4] was 98% (inactive); in assay [5], 92.6% (inactive); in assay [5] (setting [6]), 93.2%; in assay [5] (setting [7]), 91.2%.
